In ChEMBL document CHEMBL3758168, “Hybrid triazoles: Design and synthesis as potential dual inhibitor of growth and efflux inhibition in tuberculosis” (Eur J Med Chem, 2016):
≈ marks a conversion by molar mass, not a printed value.

How the values were obtained:
[1] = test system: Mycobacterium tuberculosis; assay: Antibacterial activity against Mycobacterium tuberculosis H37Rv ATCC 27294T assessed as amikacin MIC at 1 ug/ml after 7 days by microdilution checkerboard assay; assay type: functional; conditions: 168 h
How it was run: (§1)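 Two-dimensional checkerboard in H37Rv at 10^5 CFU/ml in MB7H9/OADC. Partner drug (amikacin, EtBr, isoniazid, ofloxacin or rifampin) two-fold serially diluted across columns 3-11. Test compound two-fold serially diluted down rows 2-6. Plates incubated 7 days at 37 °C, then MTT added overnight. […] Run in triplicate.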

[2] = test system: Mycobacterium tuberculosis; assay: Antibacterial activity against Mycobacterium tuberculosis H37Rv ATCC 27294T assessed as isoniazid MIC at 2 ug/ml after 7 days by microdilution checkerboard assay; assay type: functional; conditions: 168 h; how it was run: as §1
[3] = Cytotoxicity against human MDM assessed as cell viability after 3 days by Alamar blue dye-based fluorocytometric analysis relative to control; conditions: 72 h
[4] = test system: Mycobacterium tuberculosis; assay: Antibacterial activity against Mycobacterium tuberculosis H37Rv ATCC 27294T assessed as ofloxacin MIC at 4 ug/ml after 7 days by microdilution checkerboard assay; assay type: functional; conditions: 168 h; how it was run: as §1
[5] = test system: Mycobacterium tuberculosis; assay: Antibacterial activity against Mycobacterium tuberculosis H37Rv ATCC 27294T assessed as rifampin MIC at 8 ug/ml after 7 days by microdilution checkerboard assay; assay type: functional; conditions: 168 h
How it was run: (§2)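 M. tuberculosis H37Rv grown in MB7H9 + 10% OADC at 37 °C to OD600 0.8; plates inoculated at 10^5 CFU/ml. Rifampicin two-fold serially diluted across columns, test compound two-fold diluted down rows (two-dimensional checkerboard). Sealed, 37 °C for seven days, then MTT added and incubated overnight. MIC read as no colour change. Triplicate.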

[6] = test system: Mycobacterium tuberculosis; assay: Antibacterial activity against Mycobacterium tuberculosis H37Rv ATCC 27294T assessed as amikacin MIC at 0.25 ug/ml after 7 days by microdilution checkerboard assay; assay type: functional; conditions: 168 h; how it was run: as §1
[7] = test system: Mycobacterium tuberculosis; assay: Anti-tubercular activity against Mycobacterium tuberculosis H37Rv ATCC 27294T after 7 days by mircodilution method; assay type: functional; conditions: 168 h
How it was run: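 H37Rv grown static in MB7H9 + 10% OADC at 37 °C to OD600 0.8, then diluted to about 10^5 cells/ml. Mixed 1:1 with two-fold serial dilutions in MB7H9/OADC and incubated 7 days at 37 °C. MTT added to final 2.5% and plates incubated overnight. MIC is the lowest concentration with no colour change. Run in triplicate.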

[8] = test system: Mycobacterium tuberculosis; assay: Antibacterial activity against Mycobacterium tuberculosis H37Rv ATCC 27294T assessed as isoniazid MIC at 0.25 ug/ml after 7 days by microdilution checkerboard assay; assay type: functional; conditions: 168 h; how it was run: as §1
[9] = test system: Mycobacterium tuberculosis; assay: Antibacterial activity against Mycobacterium tuberculosis H37Rv ATCC 27294T assessed as ethidium bromide MIC at 0.5 ug/ml after 7 days by microdilution checkerboard assay; assay type: functional; conditions: 168 h; how it was run: as §1
[10] = test system: Mycobacterium tuberculosis; assay: Antibacterial activity against Mycobacterium tuberculosis H37Rv ATCC 27294T assessed as ethidium bromide MIC at 0.12 ug/ml after 7 days by microdilution checkerboard assay; assay type: functional; conditions: 168 h; how it was run: as §1
[11] = test system: Mycobacterium tuberculosis; assay: Antibacterial activity against Mycobacterium tuberculosis H37Rv ATCC 27294T assessed as ofloxacin MIC at 8 ug/ml after 7 days by microdilution checkerboard assay; assay type: functional; conditions: 168 h; how it was run: as §1
[12] = test system: Mycolicibacterium smegmatis; assay: Anti-tubercular activity against Mycobacterium smegmatis MC2 155 ATCC 700084 after 3 days by microdilution method; assay type: functional; conditions: MC2 155 ATCC 700084, 72 h
How it was run: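 M. smegmatis mc2155 grown in MB7H9 + 10% OADC at 37 °C with shaking to OD600 0.8. Inoculum set to 0.5 McFarland, diluted 1:100, and mixed 1:1 with two-fold serial dilutions in MB7H9. Plates incubated 3 days at 37 °C with growth and sterility controls. MIC taken as the lowest concentration with no visible growth.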

[13] = test system: Mycobacterium tuberculosis; assay: Antibacterial activity against Mycobacterium tuberculosis H37Rv ATCC 27294T assessed as ofloxacin MIC at 0.25 ug/ml after 7 days by microdilution checkerboard assay; assay type: functional; conditions: 168 h; how it was run: as §1
[14] = test system: Mycobacterium tuberculosis; assay: Antibacterial activity against Mycobacterium tuberculosis H37Rv ATCC 27294T assessed as ofloxacin MIC at 2 ug/ml after 7 days by microdilution checkerboard assay; assay type: functional; conditions: 168 h; how it was run: as §1
[15] = test system: Mycobacterium tuberculosis; assay: Antibacterial activity against Mycobacterium tuberculosis H37Rv ATCC 27294T assessed as isoniazid MIC at 0.5 ug/ml after 7 days by microdilution checkerboard assay; assay type: functional; conditions: 168 h; how it was run: as §1
[16] = test system: Mycobacterium tuberculosis; assay: Antibacterial activity against Mycobacterium tuberculosis H37Rv ATCC 27294T assessed as ethidium bromide MIC at 8 ug/ml after 7 days by microdilution checkerboard assay; assay type: functional; conditions: 168 h; how it was run: as §1
[17] = test system: Mycobacterium tuberculosis; assay: Antibacterial activity against Mycobacterium tuberculosis H37Rv ATCC 27294T assessed as ofloxacin MIC at 1 ug/ml after 7 days by microdilution checkerboard assay; assay type: functional; conditions: 168 h; how it was run: as §1
[18] = test system: Mycobacterium tuberculosis; assay: Antibacterial activity against Mycobacterium tuberculosis H37Rv ATCC 27294T assessed as ethidium bromide MIC at 1 ug/ml after 7 days by microdilution checkerboard assay; assay type: functional; conditions: 168 h; how it was run: as §1
[19] = test system: Mycobacterium tuberculosis; assay: Antibacterial activity against Mycobacterium tuberculosis H37Rv ATCC 27294T assessed as ethidium bromide MIC at 4 ug/ml after 7 days by microdilution checkerboard assay; assay type: functional; conditions: 168 h; how it was run: as §1
[20] = test system: Mycobacterium tuberculosis; assay: Antibacterial activity against Mycobacterium tuberculosis H37Rv ATCC 27294T assessed as amikacin MIC at 2 ug/ml after 7 days by microdilution checkerboard assay; assay type: functional; conditions: 168 h; how it was run: as §1
[21] = test system: Mycobacterium tuberculosis; assay: Antibacterial activity against Mycobacterium tuberculosis H37Rv ATCC 27294T assessed as amikacin MIC at 0.12 ug/ml after 7 days by microdilution checkerboard assay; assay type: functional; conditions: 168 h; how it was run: as §1
[22] = test system: Mycobacterium tuberculosis; assay: Antibacterial activity against Mycobacterium tuberculosis H37Rv ATCC 27294T assessed as rifampin MIC at 4 ug/ml after 7 days by microdilution checkerboard assay; assay type: functional; conditions: 168 h; how it was run: as §2
[23] = test system: Mycobacterium tuberculosis; assay: Antibacterial activity against Mycobacterium tuberculosis H37Rv ATCC 27294T assessed as isoniazid MIC at 4 ug/ml after 7 days by microdilution checkerboard; assay type: functional; conditions: 168 h; how it was run: as §1
[24] = test system: Mycobacterium tuberculosis; assay: Antibacterial activity against Mycobacterium tuberculosis H37Rv ATCC 27294T assessed as rifampin MIC at 0.25 ug/ml after 7 days by microdilution checkerboard assay; assay type: functional; conditions: 168 h; how it was run: as §1
[25] = test system: Mycobacterium tuberculosis; assay: Antibacterial activity against Mycobacterium tuberculosis H37Rv ATCC 27294T assessed as rifampin MIC at 2 ug/ml after 7 days by microdilution checkerboard assay; assay type: functional; conditions: 168 h; how it was run: as §2
[26] = test system: Mycobacterium tuberculosis; assay: Antibacterial activity against Mycobacterium tuberculosis H37Rv ATCC 27294T assessed as isoniazid MIC at 1 ug/ml after 7 days by microdilution checkerboard assay; assay type: functional; conditions: 168 h; how it was run: as §1
[27] = test system: Mycobacterium tuberculosis; assay: Antibacterial activity against Mycobacterium tuberculosis H37Rv ATCC 27294T assessed as amikacin MIC at 4 ug/ml after 7 days by microdilution checkerboard assay; assay type: functional; conditions: 168 h; how it was run: as §1
[28] = test system: Mycobacterium tuberculosis; assay: Antibacterial activity against Mycobacterium tuberculosis H37Rv ATCC 27294T assessed as ofloxacin MIC at 0.12 ug/ml after 7 days by microdilution checkerboard assay; assay type: functional; conditions: 168 h; how it was run: as §1
[29] = test system: Mycobacterium tuberculosis; assay: Antibacterial activity against Mycobacterium tuberculosis H37Rv ATCC 27294T assessed as ofloxacin MIC at 0.5 ug/ml after 7 days by microdilution checkerboard assay; assay type: functional; conditions: 168 h; how it was run: as §1
[30] = test system: Mycobacterium tuberculosis; assay: Antibacterial activity against Mycobacterium tuberculosis H37Rv ATCC 27294T assessed as rifampin MIC at 0.12 ug/ml after 7 days by microdilution checkerboard assay; assay type: functional; conditions: 168 h; how it was run: as §1
[31] = test system: Mycobacterium tuberculosis; assay: Antibacterial activity against Mycobacterium tuberculosis H37Rv ATCC 27294T assessed as isoniazid MIC at 8 ug/ml after 7 days by microdilution checkerboard assay; assay type: functional; conditions: 168 h; how it was run: as §1
[32] = test system: Mycobacterium tuberculosis; assay: Antibacterial activity against Mycobacterium tuberculosis H37Rv ATCC 27294T assessed as rifampin MIC at 0.5 ug/ml after 7 days by microdilution checkerboard assay; assay type: functional; conditions: 168 h; how it was run: as §2
[33] = test system: Mycobacterium tuberculosis; assay: Antibacterial activity against Mycobacterium tuberculosis H37Rv ATCC 27294T assessed as ethidium bromide MIC at 2 ug/ml after 7 days by microdilution checkerboard assay; assay type: functional; conditions: 168 h; how it was run: as §1
[34] = test system: Mycobacterium tuberculosis; assay: Antibacterial activity against Mycobacterium tuberculosis H37Rv ATCC 27294T assessed as ethidium bromide MIC at 0.25 ug/ml after 7 days by microdilution checkerboard assay; assay type: functional; conditions: 168 h; how it was run: as §1
[35] = test system: Mycobacterium tuberculosis; assay: Antibacterial activity against Mycobacterium tuberculosis H37Rv ATCC 27294T assessed as amikacin MIC at 0.5 ug/ml after 7 days by microdilution checkerboard assay; assay type: functional; conditions: 168 h; how it was run: as §1
[36] = test system: Mycobacterium tuberculosis; assay: Antibacterial activity against Mycobacterium tuberculosis H37Rv ATCC 27294T assessed as amikacin MIC at 8 ug/ml after 7 days by microdilution checkerboard assay; assay type: functional; conditions: 168 h; how it was run: as §1
[37] = test system: Mycobacterium tuberculosis; assay: Antibacterial activity against Mycobacterium tuberculosis H37Rv ATCC 27294T assessed as isoniazid MIC at 0.12 ug/ml after 7 days by microdilution checkerboard assay; assay type: functional; conditions: 168 h; how it was run: as §1
[38] = test system: Mycobacterium tuberculosis; assay: Antibacterial activity against Mycobacterium tuberculosis H37Rv ATCC 27294T assessed as rifampin MIC at 1 ug/ml after 7 days by microdilution checkerboard assay; assay type: functional; conditions: 168 h; how it was run: as §2

SMILES: CCCSc1nnc(COc2ccccc2C2=NOC(c3ccc(Cl)cc3Cl)C2)n1NC(C)=O (stereo not drawn)
- MIC [1]: 1 µg/mL
- MIC [2]: 0.0125 µg/mL
- IC50 [3]: 128 µg/mL (≈ 245 µM)
- MIC [4]: 0.0156 µg/mL
- MIC [5]: 0.0156 µg/mL
- MIC [6]: 1 µg/mL
- MIC [7]: 4 µg/mL (≈ 7.69 µM)
- MIC [8]: 0.1 µg/mL
- MIC [9]: 12.5 µg/mL
- MIC [10]: 12.5 µg/mL
- MIC [11]: 0.0156 µg/mL
- MIC [12]: 1 µg/mL (≈ 1.92 µM)
- MIC [13]: 1 µg/mL
- MIC [14]: 0.0312 µg/mL
- MIC [15]: 0.1 µg/mL
- MIC [16]: 0.195 µg/mL
- MIC [17]: 0.25 µg/mL
- MIC [18]: 6.25 µg/mL
- MIC [19]: 0.195 µg/mL
- MIC [20]: 0.25 µg/mL
- MIC [21]: 1 µg/mL
- MIC [22]: 0.0156 µg/mL
- MIC [23]: 0.00312 µg/mL
- MIC [24]: 0.0312 µg/mL
- MIC [25]: 0.0156 µg/mL
- MIC [26]: 0.05 µg/mL
- MIC [27]: 0.25 µg/mL
- MIC [28]: 1 µg/mL
- MIC [29]: 1 µg/mL
- MIC [30]: 0.0625 µg/mL
- MIC [31]: 0.00078 µg/mL
- MIC [32]: 0.0312 µg/mL
- MIC [33]: 0.781 µg/mL
- MIC [34]: 12.5 µg/mL
- MIC [35]: 1 µg/mL
- MIC [36]: 0.0312 µg/mL
- MIC [37]: 0.1 µg/mL
- MIC [38]: 0.0156 µg/mL
